# Data reported in ChEMBL document CHEMBL5712906, “Discovery of a novel long noncoding RNA overlapping the LCK gene that regulates prostate cancer cell growth” (2019).
# Activity calls are given as the source filed them. The rule behind the calls is not given here.
# Tests used:
# [1] = biological target: Histone acetyltransferase p300 (Homo sapiens) (UniProt Q09472); experiment: Inhibition of p300 in human LNCaP C4-2 cells assessed as reduction in R1881-induced increase in PSA expression at 0.3 uM measured after 24 hrs by qPCR analysis; assay type: cell-based
# Histone acetyltransferase p300 (Homo sapiens), sequence (Q09472 whole entry): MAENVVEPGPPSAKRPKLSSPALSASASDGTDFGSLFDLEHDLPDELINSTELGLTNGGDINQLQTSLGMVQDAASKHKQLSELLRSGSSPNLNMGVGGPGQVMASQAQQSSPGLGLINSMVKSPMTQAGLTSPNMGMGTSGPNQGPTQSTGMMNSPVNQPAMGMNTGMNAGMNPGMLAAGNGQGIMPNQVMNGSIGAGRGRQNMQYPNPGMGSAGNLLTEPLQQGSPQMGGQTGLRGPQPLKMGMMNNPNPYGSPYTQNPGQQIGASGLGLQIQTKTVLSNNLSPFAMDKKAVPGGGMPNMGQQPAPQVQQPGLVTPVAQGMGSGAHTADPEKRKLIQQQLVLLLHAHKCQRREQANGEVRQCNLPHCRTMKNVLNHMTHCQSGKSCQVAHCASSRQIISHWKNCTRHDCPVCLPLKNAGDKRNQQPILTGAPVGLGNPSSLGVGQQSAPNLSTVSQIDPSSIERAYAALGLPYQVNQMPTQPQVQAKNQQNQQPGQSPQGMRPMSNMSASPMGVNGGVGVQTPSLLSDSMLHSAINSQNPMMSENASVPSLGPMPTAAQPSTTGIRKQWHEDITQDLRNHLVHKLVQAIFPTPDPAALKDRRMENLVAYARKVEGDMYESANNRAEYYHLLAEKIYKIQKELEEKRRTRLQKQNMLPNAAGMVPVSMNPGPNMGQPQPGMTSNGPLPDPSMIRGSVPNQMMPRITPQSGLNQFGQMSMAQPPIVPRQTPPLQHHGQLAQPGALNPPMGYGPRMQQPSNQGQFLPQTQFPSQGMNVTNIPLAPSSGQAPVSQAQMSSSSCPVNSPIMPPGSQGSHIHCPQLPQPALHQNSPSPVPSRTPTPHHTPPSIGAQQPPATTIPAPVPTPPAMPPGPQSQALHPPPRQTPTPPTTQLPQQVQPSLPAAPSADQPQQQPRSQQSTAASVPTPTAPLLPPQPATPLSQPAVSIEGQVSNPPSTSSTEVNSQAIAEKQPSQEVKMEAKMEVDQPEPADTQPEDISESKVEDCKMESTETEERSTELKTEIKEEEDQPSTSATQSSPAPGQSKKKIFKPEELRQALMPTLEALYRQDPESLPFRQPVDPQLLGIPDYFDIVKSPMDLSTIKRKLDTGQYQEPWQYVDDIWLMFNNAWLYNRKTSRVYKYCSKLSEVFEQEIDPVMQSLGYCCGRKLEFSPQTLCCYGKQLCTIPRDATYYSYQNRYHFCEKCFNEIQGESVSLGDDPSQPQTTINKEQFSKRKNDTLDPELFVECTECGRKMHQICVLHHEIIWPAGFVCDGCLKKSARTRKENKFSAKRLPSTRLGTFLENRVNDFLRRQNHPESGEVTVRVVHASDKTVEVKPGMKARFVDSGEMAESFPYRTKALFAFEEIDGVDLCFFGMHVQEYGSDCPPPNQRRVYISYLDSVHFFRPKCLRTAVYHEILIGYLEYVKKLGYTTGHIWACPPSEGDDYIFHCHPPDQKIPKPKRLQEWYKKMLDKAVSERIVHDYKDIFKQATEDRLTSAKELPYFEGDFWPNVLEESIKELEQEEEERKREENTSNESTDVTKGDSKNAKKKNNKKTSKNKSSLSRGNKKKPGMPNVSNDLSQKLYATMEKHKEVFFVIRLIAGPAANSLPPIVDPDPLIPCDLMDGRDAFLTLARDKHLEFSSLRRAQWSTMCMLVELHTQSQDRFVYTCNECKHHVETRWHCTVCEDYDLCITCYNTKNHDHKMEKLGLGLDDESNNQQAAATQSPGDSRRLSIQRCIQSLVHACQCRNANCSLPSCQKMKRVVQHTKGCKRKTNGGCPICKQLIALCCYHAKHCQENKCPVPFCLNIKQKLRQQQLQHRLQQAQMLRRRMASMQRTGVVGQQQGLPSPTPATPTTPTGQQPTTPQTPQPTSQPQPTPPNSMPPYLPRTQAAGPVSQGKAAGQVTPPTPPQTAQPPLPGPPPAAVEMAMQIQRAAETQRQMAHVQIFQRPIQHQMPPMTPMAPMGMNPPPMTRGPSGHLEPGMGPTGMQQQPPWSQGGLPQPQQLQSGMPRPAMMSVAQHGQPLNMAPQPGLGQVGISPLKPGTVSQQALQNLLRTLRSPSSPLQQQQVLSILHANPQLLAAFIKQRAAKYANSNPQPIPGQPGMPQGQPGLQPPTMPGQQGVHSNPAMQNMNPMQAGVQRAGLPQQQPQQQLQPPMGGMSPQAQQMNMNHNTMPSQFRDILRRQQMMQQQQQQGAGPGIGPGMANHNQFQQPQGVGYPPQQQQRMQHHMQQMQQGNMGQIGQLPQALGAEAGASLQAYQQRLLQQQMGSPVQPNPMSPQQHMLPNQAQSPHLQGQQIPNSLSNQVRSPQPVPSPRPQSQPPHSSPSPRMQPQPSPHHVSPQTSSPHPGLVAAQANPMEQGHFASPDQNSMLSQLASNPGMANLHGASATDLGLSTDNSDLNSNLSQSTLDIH
# How it was run: (§1)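 Cells seeded 48 h in their usual growth medium, then given 1 nM R1881 with or without 0.3 μM inhibitor. RNA harvested 24 h after treatment; transcripts quantified by qPCR. HULLK measured with two independent LCK primer pairs (exon 13 or 3′UTR). PSA and TMPRSS2 transcripts serve as checks that p300 inhibition worked. n = 3.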
# [2] = biological target: Histone acetyltransferase p300 (Homo sapiens) (UniProt Q09472); experiment: Inhibition of p300 in human LNCaP cells assessed as effect on HULLK expression at 0.3 uM measured after 24 hrs by qpCR analysis; assay type: cell-based; how it was run: as §1
# [3] = biological target: Histone acetyltransferase p300 (Homo sapiens) (UniProt Q09472); experiment: Inhibition of p300 in human LNCaP cells assessed as reduction in R1881-induced increase in TMPRSS2 expression at 0.3 uM measured after 24 hrs by qPCR analysis; assay type: cell-based; how it was run: as §1
# [4] = biological target: Histone acetyltransferase p300 (Homo sapiens) (UniProt Q09472); experiment: Inhibition of p300 in human LNCaP C4-2 cells assessed as effect on HULLK expression at 0.3 uM measured after 24 hrs by qpCR analysis; assay type: cell-based; how it was run: as §1
# [5] = biological target: Histone acetyltransferase p300 (Homo sapiens) (UniProt Q09472); experiment: Inhibition of p300 in human LNCaP C4-2 cells assessed as reduction in R1881-induced increase in TMPRSS2 expression at 0.3 uM measured after 24 hrs by qPCR analysis; assay type: cell-based; how it was run: as §1
# [6] = biological target: Histone acetyltransferase p300 (Homo sapiens) (UniProt Q09472); experiment: Inhibition of p300 in human LNCaP C4-2 cells assessed as reduction in R1881-induced increase in HULLK expression at 0.3 uM measured after 24 hrs by qPCR analysis; assay type: cell-based; how it was run: as §1
# [7] = biological target: Histone acetyltransferase p300 (Homo sapiens) (UniProt Q09472); experiment: Inhibition of p300 in human LNCaP cells assessed as reduction in R1881-induced increase in PSA expression at 0.3 uM measured after 24 hrs by qPCR analysis; assay type: cell-based; how it was run: as §1
# [8] = biological target: Histone acetyltransferase p300 (Homo sapiens) (UniProt Q09472); experiment: Inhibition of p300 in human LNCaP cells assessed as reduction in R1881-induced increase in HULLK expression at 0.3 uM measured after 24 hrs by qPCR analysis; assay type: cell-based; how it was run: as §1
# LNCaP = experiment: Reduction in R1881-induced increase in LCK 3'-UTR expression in human LNCaP cells at 10 uM measured after 24 hrs by qPCR analysis; assay type: functional, cell-based
# How it was run: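 Cells seeded for 48 h, then exposed to 1 nM R1881 with or without 10 μM enzalutamide. RNA harvested 24 h after treatment. LCK transcript measured by qPCR with primers in the 3′UTR. n = 3.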
Compound,inhibition [1],inhibition [2],inhibition [3],inhibition [4],inhibition [5],inhibition [6],inhibition [7],inhibition [8],Activity (LNCaP)
CNC(=O)Nc1ccc2c(c1)CC[C@@]21OC(=O)N(CC(=O)N(Cc2ccc(F)cc2)[C@@H](C)C(F)(F)F)C1=O,Active,inactive,Active,inactive,Active,Active,Active,Active,
CNC(=O)c1ccc(N2C(=S)N(c3ccc(C#N)c(C(F)(F)F)c3)C(=O)C2(C)C)cc1F,,,,,,,,,Active
